Measurements taken from ChEMBL document CHEMBL3217512, “Indole/triazole conjugates are selective inhibitors and inducers of bacterial biofilms” (Medchemcomm, 2013).

Assays:
[1] = system: Staphylococcus aureus; assay: Inhibition of biofilm formation in Staphylococcus aureus 29213 after 24 hrs by crystal violet staining-based assay; assay type: functional, organism-based; settings: Staphylococcus aureus, 29213, 24 h
Procedure, shortened: (§1)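 Compounds active in the 150 μM screen were taken into dose-response studies under static conditions with a crystal violet read-out. IC50 is the concentration that inhibits 50% of biofilm growth relative to an untreated control.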

[2] = system: Staphylococcus aureus; assay: Inhibition of biofilm formation in methicillin-resistant Staphylococcus aureus BAA 44 after 24 hrs by crystal violet staining-based assay; assay type: functional, organism-based; settings: BAA 44, 24 h
Procedure, shortened: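 Static biofilm development in MRSA, read out by crystal violet staining against an untreated control. Initial screen at 150 μM. Inhibitors then went to dose-response, with IC50 taken as the concentration giving 50% inhibition of biofilm growth. Induction was judged at 50 μM: under 50% induction counted as "inducer", over 50% as "strong inducer".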

[3] = system: Escherichia coli; assay: Antimicrobial activity against Escherichia coli K-12 ER2718 assessed as effect on planktonic growth at PC50 after 2 to 24 hrs; assay type: organism-based
[4] = system: Escherichia coli; assay: Reversal of N-(2-(4-(((3aR,8aR)-1,2,3,3a,8,8a-hexahydropyrrolo[2,3-b]indol-3a-yl)methyl)-1H-1,2,3-triazol-1-yl)ethyl)-4-hexylbenzamide-induced biofilm inhibition in Escherichia coli K-12 ER2718 at PC50 relative to control; assay type: functional; design: scale not given: the % may be the effect or the level left
Procedure, shortened: (§2)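 E. coli static crystal violet biofilm assay. The inducer was added at its PC25, PC50 or PC75 concentration together with the reference inhibitor at a fixed concentration. Reversal was taken as the reduction in the inhibitor's anti-biofilm activity.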

[5] = system: Escherichia coli; assay: Antimicrobial activity against Escherichia coli K-12 ER2718 assessed as effect on planktonic growth at PC75 after 2 to 24 hrs; assay type: organism-based; settings: in vivo
[6] = system: Escherichia coli; assay: Antimicrobial activity against Escherichia coli K-12 ER2718 assessed as effect on planktonic growth at 50 uM after 2 to 24 hrs; assay type: organism-based
Procedure, shortened: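 Growth curve analysis of planktonic bacteria with each biofilm inducer at 50 μM, used to assess toxicity.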

[7] = system: Escherichia coli; assay: Antimicrobial activity against Escherichia coli K-12 ER2718 assessed as effect on planktonic growth at PC25 after 2 to 24 hrs; assay type: organism-based
[8] = system: Staphylococcus aureus; assay: Antimicrobial activity against Staphylococcus aureus 29213 assessed as effect on planktonic growth at IC50 after 2 to 24 hrs; assay type: organism-based; settings: in vivo
[9] = system: Escherichia coli; assay: Reversal of N-(2-(4-(((3aR,8aR)-1,2,3,3a,8,8a-hexahydropyrrolo[2,3-b]indol-3a-yl)methyl)-1H-1,2,3-triazol-1-yl)ethyl)-4-hexylbenzamide-induced biofilm inhibition in Escherichia coli K-12 ER2718; assay type: functional, organism-based; procedure, shortened: as §2
[10] = system: Escherichia coli; assay: Antimicrobial activity against Escherichia coli K-12 ER2718 assessed as effect on planktonic growth at IC50 after 2 to 24 hrs; assay type: organism-based
[11] = system: Escherichia coli; assay: Induction of biofilm formation in Escherichia coli K-12 ER2718 assessed as concentration required for 25% promotion of biofilm formation after 24 hrs by crystal violet staining-based assay; assay type: functional
Procedure, shortened: (§3)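 For strong inducers of E. coli biofilm, dose-response curves were run in the static crystal violet assay. PC25, PC50 and PC75 are the concentrations promoting biofilm formation by 25%, 50% and 75%.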

[12] = system: Staphylococcus aureus; assay: Antimicrobial activity against methicillin-resistant Staphylococcus aureus BAA 44 assessed as effect on planktonic growth at IC50 after 2 to 24 hrs; assay type: organism-based; settings: in vivo
[13] = system: Acinetobacter baumannii; assay: Inhibition of biofilm formation in Acinetobacter baumannii 19606 at 150 uM after 24 hrs by crystal violet staining-based assay relative to control; assay type: functional; settings: ATCC 19606 = CIP 70.34 = JCM 6841, 24 h
[14] = system: Staphylococcus aureus; assay: Antimicrobial activity against Staphylococcus aureus 29213 assessed as effect on planktonic growth at IC50 after 2 to 24 hrs by colony count method; assay type: organism-based; settings: in vivo
[15] = system: Escherichia coli; assay: Reversal of N-(2-(4-(((3aR,8aR)-1,2,3,3a,8,8a-hexahydropyrrolo[2,3-b]indol-3a-yl)methyl)-1H-1,2,3-triazol-1-yl)ethyl)-4-hexylbenzamide-induced biofilm inhibition in Escherichia coli K-12 ER2718 at PC75 relative to control; assay type: functional; design: scale not given: the % may be the effect or the level left; procedure, shortened: as §2
[16] = system: Escherichia coli; assay: Antimicrobial activity against Escherichia coli K-12 ER2718 assessed as effect on planktonic growth at PC25 in presence of N-(2-(4-(((3aR,8aR)-1,2,3,3a,8,8a-hexahydropyrrolo[2,3-b]indol-3a-yl)methyl)-1H-1,2,3-triazol-1-yl)ethyl)-4-hexylbenzamide; assay type: organism-based
[17] = system: Escherichia coli; assay: Induction of biofilm formation in Escherichia coli K-12 ER2718 at 50 uM after 24 hrs by crystal violet staining-based assay relative to control; assay type: functional
Procedure, shortened: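 Static biofilm assay with compounds at 50 μM and crystal violet read-out, relative to an untreated control. Compounds increasing biofilm by less than 50% were called inducers, and by more than 50% strong inducers.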

[18] = system: Escherichia coli; assay: Antimicrobial activity against Escherichia coli K-12 ER2718 assessed as effect on planktonic growth at PC50 in presence of N-(2-(4-(((3aR,8aR)-1,2,3,3a,8,8a-hexahydropyrrolo[2,3-b]indol-3a-yl)methyl)-1H-1,2,3-triazol-1-yl)ethyl)-4-hexylbenzamide; assay type: organism-based; settings: in vivo
[19] = system: Escherichia coli; assay: Antimicrobial activity against Escherichia coli K-12 ER2718 assessed as effect on planktonic growth at PC75 in presence of N-(2-(4-(((3aR,8aR)-1,2,3,3a,8,8a-hexahydropyrrolo[2,3-b]indol-3a-yl)methyl)-1H-1,2,3-triazol-1-yl)ethyl)-4-hexylbenzamide; assay type: organism-based; settings: in vivo
[20] = system: Escherichia coli; assay: Induction of biofilm formation in Escherichia coli K-12 ER2718 assessed as concentration required for 50% promotion of biofilm formation after 24 hrs by crystal violet staining-based assay; assay type: functional; procedure, shortened: as §3
[21] = system: Escherichia coli; assay: Antimicrobial activity against Escherichia coli K-12 ER2718 assessed as effect on planktonic growth at PC50 after 2 to 24 hrs by colony count method; assay type: organism-based; settings: in vivo
[22] = system: Acinetobacter baumannii; assay: Antimicrobial activity against Acinetobacter baumannii 19606 assessed as effect on planktonic growth at IC50 after 2 to 24 hrs by colony count method; design: species or system ATCC 19606
[23] = system: Escherichia coli; assay: Antimicrobial activity against Escherichia coli K-12 ER2718 assessed as effect on planktonic growth at IC50 after 2 to 24 hrs by colony count method; assay type: organism-based
[24] = system: Escherichia coli; assay: Antimicrobial activity against Escherichia coli K-12 ER2718 assessed as effect on planktonic growth at PC75 after 2 to 24 hrs by colony count method; assay type: organism-based; settings: in vivo
[25] = system: Escherichia coli; assay: Induction of biofilm formation in Escherichia coli K-12 ER2718 assessed as concentration required for 75% promotion of biofilm formation after 24 hrs by crystal violet staining-based assay; assay type: functional; procedure, shortened: as §3
[26] = system: Escherichia coli; assay: Reversal of N-(2-(4-(((3aR,8aR)-1,2,3,3a,8,8a-hexahydropyrrolo[2,3-b]indol-3a-yl)methyl)-1H-1,2,3-triazol-1-yl)ethyl)-4-hexylbenzamide-induced biofilm inhibition in Escherichia coli K-12 ER2718 at PC25 relative to control; assay type: functional; design: scale not given: the % may be the effect or the level left; procedure, shortened: as §2
[27] = system: Staphylococcus aureus; assay: Antimicrobial activity against methicillin-resistant Staphylococcus aureus BAA 44 assessed as effect on planktonic growth at IC50 after 2 to 24 hrs by colony count method; assay type: organism-based; settings: in vivo
[28] = system: Escherichia coli; assay: Antimicrobial activity against Escherichia coli K-12 ER2718 assessed as effect on planktonic growth at PC25 after 2 to 24 hrs by colony count method; assay type: organism-based
[29] = system: Acinetobacter baumannii; assay: Antimicrobial activity against Acinetobacter baumannii 19606 assessed as effect on planktonic growth at IC50 after 2 to 24 hrs; design: species or system ATCC 19606
[30] = system: Escherichia coli; assay: Inhibition of biofilm formation in Escherichia coli K-12 ER2718 after 24 hrs by crystal violet staining-based assay; assay type: functional, organism-based; settings: K-12 ER2718, 24 h; procedure, shortened: as §1

`CCCCCCc1ccc(C(=O)NCCn2cc(Cc3c[nH]c4ccccc34)nn2)cc1` was tested, and the IC50 [1] was 174 µM, the IC50 [2] was 313 µM and the Activity [3] was “Non-toxic”. For the same compound, the Activity [4] was 47%, the Activity [5] was “Non-toxic” and the Activity [6] was “Non-toxic”. For the same compound, the Activity [7] was “Non-toxic”, the Activity [8] was “Non-toxic” and the Activity [9] was “Dose-dependent effect”. The Activity [10] was “Non-toxic”, the Activity [11] was 47.8 µM and the Activity [12] was “Non-toxic”. For the same compound, the inhibition at 150 µM [13] was 25%, the Activity [14] was “Non-toxic” and the Activity [15] was 87%. The Activity [16] was “Non-toxic”, the Activity [17] was greater than 50% and the Activity [18] was “Non-toxic”. For the same compound, the Activity [19] was “Non-toxic”, the Activity [20] was 82.6 µM and the Activity [21] was “Non-toxic”. For the same compound, the Activity [22] was “Non-toxic”, the Activity [23] was “Non-toxic” and the Activity [24] was “Non-toxic”. The Activity [25] was 160.7 µM, the Activity [26] was 7.7% and the Activity [27] was “Non-toxic”. The Activity [28] was “Non-toxic” and the Activity [29] was “Non-toxic”.

`CCCCCCc1ccc(C(=O)NCCn2cc(C[C@@]34CCN[C@@H]3Nc3ccccc34)nn2)cc1` was tested, and the IC50 [1] was 12.5 µM, the IC50 [2] was 3.4 µM and the IC50 [30] was 100 µM.
